Experimental data taken from ChEMBL document CHEMBL1821688, “Synthesis and biological evaluation of (±)-3-(2-(2-fluorobenzyloxy) naphthalen-6-yl)-2-aminopropanoic acid derivatives as novel PTP1B inhibitors” (Eur J Med Chem, 2011).
pIC50: −log10 of the molar value. Calls of active or inactive are those of the source. No cut-off for these calls is given here.

What was measured:
[1] = biological target: T1, Tyrosine-protein phosphatase non-receptor type 1 (Homo sapiens, UniProt P18031); experiment: Inhibition of PTP1B using p-nitrophenyl phosphate as substrate
T1 sequence (P18031 whole entry): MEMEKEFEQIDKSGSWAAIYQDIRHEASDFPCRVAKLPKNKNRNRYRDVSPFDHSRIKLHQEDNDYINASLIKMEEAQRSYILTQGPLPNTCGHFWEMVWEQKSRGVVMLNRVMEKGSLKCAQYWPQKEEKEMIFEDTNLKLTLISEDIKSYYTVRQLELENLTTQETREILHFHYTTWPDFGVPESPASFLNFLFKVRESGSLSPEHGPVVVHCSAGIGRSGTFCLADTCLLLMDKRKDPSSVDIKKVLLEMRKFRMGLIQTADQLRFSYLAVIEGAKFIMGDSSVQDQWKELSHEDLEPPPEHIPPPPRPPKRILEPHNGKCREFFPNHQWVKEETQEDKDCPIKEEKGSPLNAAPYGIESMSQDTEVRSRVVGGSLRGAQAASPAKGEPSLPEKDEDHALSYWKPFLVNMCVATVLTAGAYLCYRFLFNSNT
How it was run: (§1)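 IC50 values were obtained by regression analysis and reported as mean ± SD of three replicate determinations.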

[2] = Selectivity ratio of IC50 for TCPTP to IC50 for PTP1B
[3] = biological target: T2, M-phase inducer phosphatase 2 (Homo sapiens, UniProt P30305); experiment: Inhibition of human recombinant CDC25B; how it was run: as §1
T2 sequence (P30305 whole entry): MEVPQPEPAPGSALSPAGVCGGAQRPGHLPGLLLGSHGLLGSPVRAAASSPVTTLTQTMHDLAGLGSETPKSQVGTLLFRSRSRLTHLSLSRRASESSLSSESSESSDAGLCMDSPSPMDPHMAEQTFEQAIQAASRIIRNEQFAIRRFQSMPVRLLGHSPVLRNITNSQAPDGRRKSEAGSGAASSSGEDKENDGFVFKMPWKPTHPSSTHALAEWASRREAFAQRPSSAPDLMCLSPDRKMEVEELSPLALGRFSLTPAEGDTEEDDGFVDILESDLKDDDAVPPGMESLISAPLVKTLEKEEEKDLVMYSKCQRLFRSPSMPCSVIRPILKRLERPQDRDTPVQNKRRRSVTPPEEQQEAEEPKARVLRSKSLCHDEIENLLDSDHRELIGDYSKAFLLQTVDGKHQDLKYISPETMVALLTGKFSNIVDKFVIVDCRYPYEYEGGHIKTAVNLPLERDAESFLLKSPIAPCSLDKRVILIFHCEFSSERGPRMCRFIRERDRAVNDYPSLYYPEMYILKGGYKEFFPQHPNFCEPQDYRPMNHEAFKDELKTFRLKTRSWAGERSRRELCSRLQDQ

[4] = biological target: Receptor-type tyrosine-protein phosphatase F (Homo sapiens) (UniProt P10586); experiment: Inhibition of human recombinant LAR at 20 ug/mL
Chain of Receptor-type tyrosine-protein phosphatase F (Homo sapiens) (P10586 whole entry): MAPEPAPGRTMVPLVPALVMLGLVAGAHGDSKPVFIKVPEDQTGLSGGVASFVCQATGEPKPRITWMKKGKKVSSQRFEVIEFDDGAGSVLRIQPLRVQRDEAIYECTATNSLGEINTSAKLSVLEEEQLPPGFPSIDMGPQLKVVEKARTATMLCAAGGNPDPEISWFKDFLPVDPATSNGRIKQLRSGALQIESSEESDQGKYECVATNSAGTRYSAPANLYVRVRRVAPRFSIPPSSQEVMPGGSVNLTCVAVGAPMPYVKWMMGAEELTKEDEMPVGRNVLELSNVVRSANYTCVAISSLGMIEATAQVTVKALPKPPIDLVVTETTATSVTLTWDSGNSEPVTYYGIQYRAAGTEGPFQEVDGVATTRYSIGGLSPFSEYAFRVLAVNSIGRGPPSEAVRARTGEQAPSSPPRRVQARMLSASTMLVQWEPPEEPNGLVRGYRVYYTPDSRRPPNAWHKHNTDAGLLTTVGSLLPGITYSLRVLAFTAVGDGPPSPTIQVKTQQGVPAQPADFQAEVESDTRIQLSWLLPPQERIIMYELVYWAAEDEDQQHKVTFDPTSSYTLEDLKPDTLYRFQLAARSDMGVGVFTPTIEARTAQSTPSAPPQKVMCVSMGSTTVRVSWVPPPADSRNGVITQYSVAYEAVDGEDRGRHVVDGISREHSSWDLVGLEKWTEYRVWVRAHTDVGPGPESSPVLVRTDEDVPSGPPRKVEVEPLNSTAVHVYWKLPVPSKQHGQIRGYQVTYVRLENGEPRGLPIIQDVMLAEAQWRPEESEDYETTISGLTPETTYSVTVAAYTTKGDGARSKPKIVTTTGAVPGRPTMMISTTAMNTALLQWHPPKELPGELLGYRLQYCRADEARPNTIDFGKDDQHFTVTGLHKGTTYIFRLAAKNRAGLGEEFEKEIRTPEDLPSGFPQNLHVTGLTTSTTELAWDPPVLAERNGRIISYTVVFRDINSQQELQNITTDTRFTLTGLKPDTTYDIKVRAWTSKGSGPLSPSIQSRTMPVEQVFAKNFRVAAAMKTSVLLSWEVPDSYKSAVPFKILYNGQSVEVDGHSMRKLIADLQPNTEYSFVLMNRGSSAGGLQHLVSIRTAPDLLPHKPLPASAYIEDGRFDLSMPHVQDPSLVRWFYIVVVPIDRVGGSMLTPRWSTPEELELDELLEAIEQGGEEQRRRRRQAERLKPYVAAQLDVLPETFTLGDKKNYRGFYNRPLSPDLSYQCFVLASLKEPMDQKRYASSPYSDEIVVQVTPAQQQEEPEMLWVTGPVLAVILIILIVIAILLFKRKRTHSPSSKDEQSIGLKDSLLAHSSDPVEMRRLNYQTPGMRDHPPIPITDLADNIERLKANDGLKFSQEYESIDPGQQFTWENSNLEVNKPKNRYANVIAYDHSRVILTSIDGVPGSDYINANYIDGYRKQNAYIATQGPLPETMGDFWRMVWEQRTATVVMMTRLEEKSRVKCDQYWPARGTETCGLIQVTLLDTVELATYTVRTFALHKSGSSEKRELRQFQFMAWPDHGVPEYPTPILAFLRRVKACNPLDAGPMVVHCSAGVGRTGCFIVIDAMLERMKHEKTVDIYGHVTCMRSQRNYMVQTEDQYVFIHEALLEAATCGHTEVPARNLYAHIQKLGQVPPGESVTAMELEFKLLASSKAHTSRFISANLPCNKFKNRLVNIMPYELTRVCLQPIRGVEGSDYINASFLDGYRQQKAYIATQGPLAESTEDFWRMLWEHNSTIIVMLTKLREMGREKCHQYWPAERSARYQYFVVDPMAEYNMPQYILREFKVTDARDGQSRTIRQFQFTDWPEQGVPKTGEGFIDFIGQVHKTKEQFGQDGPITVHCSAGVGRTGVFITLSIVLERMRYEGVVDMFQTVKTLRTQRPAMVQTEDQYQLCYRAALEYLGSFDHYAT

[5] = biological target: T3, Tyrosine-protein phosphatase non-receptor type 2 (Homo sapiens, UniProt P17706); experiment: Inhibition of TCPTP; how it was run: as §1
T3 sequence (P17706 whole entry): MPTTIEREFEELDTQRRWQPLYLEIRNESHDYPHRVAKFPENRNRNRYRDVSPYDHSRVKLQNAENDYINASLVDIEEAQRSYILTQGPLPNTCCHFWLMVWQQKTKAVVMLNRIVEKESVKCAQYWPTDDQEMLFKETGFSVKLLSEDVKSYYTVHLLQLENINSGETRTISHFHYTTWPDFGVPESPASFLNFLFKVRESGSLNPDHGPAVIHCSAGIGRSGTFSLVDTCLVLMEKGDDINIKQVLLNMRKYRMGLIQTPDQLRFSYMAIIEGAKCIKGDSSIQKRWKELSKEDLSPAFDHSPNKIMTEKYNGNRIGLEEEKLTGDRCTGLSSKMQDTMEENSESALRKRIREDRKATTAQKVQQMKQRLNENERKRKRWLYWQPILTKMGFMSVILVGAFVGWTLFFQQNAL

[6] = biological target: T4, Tyrosine-protein phosphatase non-receptor type 6 (Homo sapiens, UniProt P29350); experiment: Inhibition of human recombinant SHP1 in Tris buffer of pH 8 at 20 ug/mL
T4 sequence (P29350 whole entry): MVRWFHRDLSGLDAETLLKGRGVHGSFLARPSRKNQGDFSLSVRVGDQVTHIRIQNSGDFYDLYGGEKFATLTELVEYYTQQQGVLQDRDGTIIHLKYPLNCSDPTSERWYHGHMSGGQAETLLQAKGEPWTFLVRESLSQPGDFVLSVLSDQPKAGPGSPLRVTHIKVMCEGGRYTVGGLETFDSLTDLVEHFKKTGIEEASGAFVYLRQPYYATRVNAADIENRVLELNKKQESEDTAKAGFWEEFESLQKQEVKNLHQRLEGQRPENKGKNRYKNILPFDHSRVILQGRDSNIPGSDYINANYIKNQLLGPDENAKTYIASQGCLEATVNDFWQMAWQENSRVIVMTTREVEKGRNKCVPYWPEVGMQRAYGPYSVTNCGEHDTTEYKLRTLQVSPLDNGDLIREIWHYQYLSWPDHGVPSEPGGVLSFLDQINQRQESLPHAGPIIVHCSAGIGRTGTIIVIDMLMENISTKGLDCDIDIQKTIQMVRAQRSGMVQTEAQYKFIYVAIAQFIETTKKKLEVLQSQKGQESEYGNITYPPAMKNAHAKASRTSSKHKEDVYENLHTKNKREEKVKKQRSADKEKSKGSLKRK

[7] = biological target: Receptor-type tyrosine-protein phosphatase alpha (Homo sapiens) (UniProt P18433); experiment: Inhibition of human recombinant PTPalpha at 20 ug/mL
Chain of Receptor-type tyrosine-protein phosphatase alpha (Homo sapiens) (P18433 20-802 limits assumed): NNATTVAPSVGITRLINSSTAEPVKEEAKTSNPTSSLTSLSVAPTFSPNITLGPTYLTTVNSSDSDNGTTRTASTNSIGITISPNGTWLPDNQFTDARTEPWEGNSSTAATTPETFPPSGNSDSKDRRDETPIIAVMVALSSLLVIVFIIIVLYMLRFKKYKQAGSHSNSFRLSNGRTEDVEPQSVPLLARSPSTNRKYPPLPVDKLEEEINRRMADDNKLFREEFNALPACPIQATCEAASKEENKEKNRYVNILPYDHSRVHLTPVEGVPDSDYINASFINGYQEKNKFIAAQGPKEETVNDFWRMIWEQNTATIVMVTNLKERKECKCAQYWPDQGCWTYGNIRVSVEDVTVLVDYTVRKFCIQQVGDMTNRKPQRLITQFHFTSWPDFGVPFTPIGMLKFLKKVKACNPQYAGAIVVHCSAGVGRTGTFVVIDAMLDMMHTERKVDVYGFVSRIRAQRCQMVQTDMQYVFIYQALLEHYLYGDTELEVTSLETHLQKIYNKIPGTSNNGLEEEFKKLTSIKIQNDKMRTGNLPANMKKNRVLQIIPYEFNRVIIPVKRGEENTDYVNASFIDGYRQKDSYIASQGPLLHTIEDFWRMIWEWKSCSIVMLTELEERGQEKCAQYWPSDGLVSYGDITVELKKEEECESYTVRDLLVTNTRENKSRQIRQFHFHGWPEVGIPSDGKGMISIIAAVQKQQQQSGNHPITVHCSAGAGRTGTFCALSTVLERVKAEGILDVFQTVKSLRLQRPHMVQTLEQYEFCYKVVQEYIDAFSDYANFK

[8] = biological target: T4, Tyrosine-protein phosphatase non-receptor type 6; experiment: Inhibition of human recombinant SHP1 in Tris buffer at pH 8 using OMPF as substrate; how it was run: as §1
[9] = biological target: T5, Tyrosine-protein phosphatase non-receptor type 1 (Homo sapiens) (UniProt P18031); details: 2.5 to 10 uM
T5 sequence (whole entry): T1 sequence (P18031 whole entry)

[10] = biological target: T5, Tyrosine-protein phosphatase non-receptor type 1 (Homo sapiens); details: 2.5 to 10 uM; remark: listed apart in the source

Row | Structure (SMILES) | pIC50 [1] | Ratio IC50 [2] | pIC50 [3] | inhibition [4] | pIC50 [5] | inhibition [6] | inhibition [7] | pIC50 [8] | inhibition [9] | inhibition [10]
1 | O=C(NC(Cc1ccc2cc(O)ccc2c1)C(=O)O)c1ccccc1 (racemic) | < 3.52 | 1 |  |  |  |  |  |  |  | 
2 | O=C(NC(Cc1ccc2cc(OCc3ccccc3F)ccc2c1)C(=O)O)c1ccccc1 (racemic) | 5.18 | 1 | 4.71 | inactive | 5.03 | inactive | inactive |  |  | 
3 | COc1ccc(COc2ccc3cc(CC(NC(=O)c4ccccc4)C(=O)O)ccc3c2)cc1 (racemic) | 4.85 | 1 |  |  |  |  |  |  |  | 
4 | O=C(NC(Cc1ccc2cc(OCc3ccc(Cl)cc3)ccc2c1)C(=O)O)c1ccccc1 (racemic) | 4.66 | 1 |  |  |  |  |  |  |  | 
5 | CC(C)(C)OC(=O)NC(Cc1ccc2cc(O)ccc2c1)C(=O)O (racemic) | < 3.52 | 1 |  |  |  |  |  |  |  | 
6 | CC(C)(C)OC(=O)NC(Cc1ccc2cc(OCc3ccccc3F)ccc2c1)C(=O)O (racemic) | 4.96 | 1 |  |  |  |  |  |  |  | 
7 | NC(Cc1ccc2cc(OCc3ccccc3F)ccc2c1)C(=O)O (racemic) | 4.61 | 1 |  |  |  |  |  |  |  | 
8 | O=C(Cc1ccc(Cl)cc1)NC(Cc1ccc2cc(OCc3ccccc3F)ccc2c1)C(=O)O (racemic) | 5.10 | 1 | 5.07 | inactive | 4.89 |  | inactive | 4.81 |  | 
9 | O=C(COc1ccc(Cl)cc1)NC(Cc1ccc2cc(OCc3ccccc3F)ccc2c1)C(=O)O (racemic) | 4.97 | 1 | 4.86 | inactive | 4.76 | inactive | inactive |  |  | 
10 | O=C(CCc1ccccc1)NC(Cc1ccc2cc(OCc3ccccc3F)ccc2c1)C(=O)O (racemic) | 4.94 |  | 4.82 | inactive | 4.56 | inactive | inactive |  |  | 
11 | O=C(/C=C/c1ccccc1)NC(Cc1ccc2cc(OCc3ccccc3F)ccc2c1)C(=O)O (racemic) | 5.05 |  | 4.83 | inactive | 4.72 | inactive | inactive |  |  | 
12 | O=C(/C=C/c1ccccc1F)NC(Cc1ccc2cc(OCc3ccccc3F)ccc2c1)C(=O)O (racemic) | 5.60 | 1 | 5.34 | inactive | 5.52 |  | inactive | 5.01 |  | 
13 | O=C(/C=C/c1cccc(F)c1)NC(Cc1ccc2cc(OCc3ccccc3F)ccc2c1)C(=O)O (racemic) | 5.55 | 1 | 5.29 | inactive | 5.22 |  | inactive | 4.58 |  | 
14 | O=C(/C=C/c1ccc(F)cc1)NC(Cc1ccc2cc(OCc3ccccc3F)ccc2c1)C(=O)O (racemic) | 5.47 | 1 | 5.18 | inactive | 5.22 |  | inactive | 4.73 |  | 
15 | O=C(/C=C/c1ccccc1Cl)NC(Cc1ccc2cc(OCc3ccccc3F)ccc2c1)C(=O)O (racemic) | 5.90 | 3 | 5.51 | inactive | 5.42 |  | inactive | 5.61 | Active | tde
16 | O=C(/C=C/c1cccc(Cl)c1)NC(Cc1ccc2cc(OCc3ccccc3F)ccc2c1)C(=O)O (racemic) | 5.40 | 1 | 5.27 | inactive | 5.14 |  | inactive | 4.88 |  | 
17 | O=C(/C=C/c1ccc(Cl)cc1)NC(Cc1ccc2cc(OCc3ccccc3F)ccc2c1)C(=O)O (racemic) | 5.59 | 1 | 5.58 | inactive | 5.36 |  | inactive | 4.79 |  | 
18 | O=C(/C=C/c1ccccc1Br)NC(Cc1ccc2cc(OCc3ccccc3F)ccc2c1)C(=O)O (racemic) | 5.75 | 1 | 5.54 | inactive | 5.33 |  | inactive | 4.96 |  | 
19 | O=C(/C=C/c1ccc(Br)cc1)NC(Cc1ccc2cc(OCc3ccccc3F)ccc2c1)C(=O)O (racemic) | 5.80 | 1 | 5.60 | inactive | 5.44 |  | inactive | 4.89 |  | 
20 | O=C(/C=C/c1ccc(Cl)cc1Cl)NC(Cc1ccc2cc(OCc3ccccc3F)ccc2c1)C(=O)O (racemic) | 5.37 | 1 | 5.05 | inactive | 5.21 |  | inactive | 4.90 |  | 
21 | O=C(/C=C/c1ccc(Cl)c(Cl)c1)NC(Cc1ccc2cc(OCc3ccccc3F)ccc2c1)C(=O)O (racemic) | 5.33 |  | 5.25 | inactive | 4.82 |  | inactive | 4.97 |  | 
22 | COc1cccc(/C=C/C(=O)NC(Cc2ccc3cc(OCc4ccccc4F)ccc3c2)C(=O)O)c1 (racemic) | 5.09 | 1 | 4.97 | inactive | 4.82 |  | inactive | 4.78 |  | 
23 | COc1ccc(/C=C/C(=O)NC(Cc2ccc3cc(OCc4ccccc4F)ccc3c2)C(=O)O)cc1 (racemic) | 5.23 | 1 | 4.85 | inactive | 5.04 | inactive | inactive |  |  | 
24 | COc1ccc(/C=C/C(=O)NC(Cc2ccc3cc(OCc4ccccc4F)ccc3c2)C(=O)O)cc1OC (racemic) | 5.35 | 1 | 5.15 | inactive | 5.02 | inactive | inactive |  |  | 
25 | Cc1ccc(/C=C/C(=O)NC(Cc2ccc3cc(OCc4ccccc4F)ccc3c2)C(=O)O)cc1 (racemic) | 5.19 | 1 | 4.93 | inactive | 4.74 | inactive | inactive |  |  | 
26 | C[C@H]1[C@H](C)CC[C@]2(C(=O)O)CC[C@]3(C)C(=CC[C@@H]4[C@@]5(C)CC[C@H](O)C(C)(C)[C@@H]5CC[C@]43C)[C@H]12 [URSOLIC ACID] |  |  |  |  | 5.17 |  |  |  |  | 
